Three compounds from article PMC8256004 (ChemMedChem, 2020) can be followed below.

The term MIC denotes the smallest concentration in the dilution series that meets the test's criterion for growth inhibition. For orientation: Ki means a dissociation constant, usually derived from enzyme kinetics or from competition with a known ligand.

In one assay the test system is K. pneum blaKPC-2. The class given is cell-based, Klebsiella pneumoniae. The note with it: compound at constant 10 μg/mL; FEP 0.12 to 128 μg/mL. The procedure, abridged:
(§1)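 CLSI broth microdilution. Cultures grown overnight in Mueller-Hinton broth, then diluted to a McFarland standard (OD600 0.224). Cefepime serially diluted from 128 to 0.12 μg/mL, with boronic acid test compound held constant at 10 μg/mL. Incubated overnight at 37 °C and MIC read the next day.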

The next assay concerns KPC-Kpn. Briefly: Micro-broth dilution MIC of cefepime in combination with inhibitor, KPC-Kpn. The class given is cell-based, Klebsiella pneumoniae. As to conditions: for MIC of cefepime (FEP) in combination with compound, KPC-Kpn: compound at constant 10 μg/mL, FEP 0.12 to 128 μg/mL. Put shortly:
as §1
In general terms: In broth dilution the organism is exposed to a series of concentrations in liquid medium.

The target in another assay is KPC-2 β-lactamase (Klebsiella pneumoniae, UniProt Q9F663). Briefly: Competition kinetics of KPC-2 inhibition with nitrocefin as substrate. The class given is biochemical.
Chain of KPC-2 β-lactamase (Q9F663 25-293, looked up): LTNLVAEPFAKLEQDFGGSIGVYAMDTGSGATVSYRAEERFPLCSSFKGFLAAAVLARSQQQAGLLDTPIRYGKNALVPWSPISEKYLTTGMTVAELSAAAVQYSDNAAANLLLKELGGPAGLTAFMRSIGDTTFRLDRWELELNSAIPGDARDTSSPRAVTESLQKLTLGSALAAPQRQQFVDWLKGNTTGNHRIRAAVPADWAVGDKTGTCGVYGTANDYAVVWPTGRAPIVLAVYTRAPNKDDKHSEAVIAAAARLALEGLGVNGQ

Turning to `NC(=O)[C@@H]1CC[C@@H]2CN1C(=O)N2OS(=O)(=O)O` [avibactam], the “MIC of cefepime (FEP) in combination with compound, K. pneum blaKPC-2” value in the assay with K. pneum blaKPC-2 was < 0.12 µg/mL. Moreover, the “MIC of cefepime (FEP) in combination with compound, KPC-Kpn” value in the assay with KPC-Kpn is < 0.12 µg/mL.
As to `CO/N=C(\C(=O)N[C@@H]1C(=O)N2C(C(=O)[O-])=C(C[N+]3(C)CCCC3)CS[C@H]12)c1csc(N)n1` [FEP, cefepime], the MIC with KPC-Kpn (Klebsiella pneumoniae, read-out: MIC of cefepime (FEP) alone, KPC-Kpn) was found to be 32 µg/mL.
Take `O=C(O)C[C@@H]1CC[C@H](NC(=O)Cc2cccs2)B(O)O1` [vaborbactam]: the “MIC of cefepime (FEP) in combination with compound, K. pneum blaKPC-2” value with K. pneum blaKPC-2 came to 1 µg/mL. The same compound registered a Ki at KPC-2 β-lactamase of 0.02 ± 0.003 µM. Moreover, the “MIC of cefepime (FEP) in combination with compound, KPC-Kpn” value with KPC-Kpn was 0.5 µg/mL.
